In ChEMBL document CHEMBL1122866, “3-Phenyl-1-indanamines. Potential antidepressant activity and potent inhibition of dopamine, norepinephrine, and serotonin uptake” (J Med Chem, 1985):

Experiments:
Assay type in all cases: functional
[1] = species on record: Mus musculus; experiment: Antagonistic activity against tetrabenazine-induced ptosis in mice
Summary of the method: (§1)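 Mice dosed intraperitoneally; the result is reported as the ED50 in μmol/kg with a range in parentheses. Test compounds are racemates of >95% isomeric purity by TLC.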

[2] = species on record: Mus musculus; experiment: Compound was tested for antagonistic activity against 5-HTP-induced potentiation in mice; summary of the method: as §1
[3] = biological target: Norepinephrine transporter (Rattus norvegicus, UniProt Q9WTR4); experiment: Inhibition of noradrenaline uptake in rat synaptosomal fraction
Sequence of Norepinephrine transporter (Q9WTR4 whole entry): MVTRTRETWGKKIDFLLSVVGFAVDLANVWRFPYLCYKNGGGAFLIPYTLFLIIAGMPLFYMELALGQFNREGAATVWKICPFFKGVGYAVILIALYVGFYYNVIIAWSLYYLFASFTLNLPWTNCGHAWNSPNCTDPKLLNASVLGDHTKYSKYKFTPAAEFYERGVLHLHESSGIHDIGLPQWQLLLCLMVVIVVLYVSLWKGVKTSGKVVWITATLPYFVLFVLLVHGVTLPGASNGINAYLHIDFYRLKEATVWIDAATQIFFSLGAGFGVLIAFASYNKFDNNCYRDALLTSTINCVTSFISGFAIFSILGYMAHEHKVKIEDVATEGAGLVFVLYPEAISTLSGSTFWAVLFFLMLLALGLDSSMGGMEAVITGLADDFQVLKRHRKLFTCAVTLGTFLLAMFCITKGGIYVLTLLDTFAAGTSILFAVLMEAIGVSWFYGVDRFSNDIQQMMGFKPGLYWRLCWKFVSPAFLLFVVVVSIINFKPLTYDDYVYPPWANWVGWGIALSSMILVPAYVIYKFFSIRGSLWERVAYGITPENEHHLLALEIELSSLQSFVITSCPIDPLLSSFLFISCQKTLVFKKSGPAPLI
Summary of the method: (§2)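 Synaptosomal uptake of DA, NE or 5-HT measured. The IC50 is in nM and is the mean of at least two determinations, each using five test concentrations in triplicate.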

[4] = biological target: Sodium-dependent serotonin transporter (Rattus norvegicus, UniProt P31652); experiment: Inhibition of 5-HT uptake in rat synaptosomal fraction; summary of the method: as §2
Sequence of Sodium-dependent serotonin transporter (P31652 whole entry): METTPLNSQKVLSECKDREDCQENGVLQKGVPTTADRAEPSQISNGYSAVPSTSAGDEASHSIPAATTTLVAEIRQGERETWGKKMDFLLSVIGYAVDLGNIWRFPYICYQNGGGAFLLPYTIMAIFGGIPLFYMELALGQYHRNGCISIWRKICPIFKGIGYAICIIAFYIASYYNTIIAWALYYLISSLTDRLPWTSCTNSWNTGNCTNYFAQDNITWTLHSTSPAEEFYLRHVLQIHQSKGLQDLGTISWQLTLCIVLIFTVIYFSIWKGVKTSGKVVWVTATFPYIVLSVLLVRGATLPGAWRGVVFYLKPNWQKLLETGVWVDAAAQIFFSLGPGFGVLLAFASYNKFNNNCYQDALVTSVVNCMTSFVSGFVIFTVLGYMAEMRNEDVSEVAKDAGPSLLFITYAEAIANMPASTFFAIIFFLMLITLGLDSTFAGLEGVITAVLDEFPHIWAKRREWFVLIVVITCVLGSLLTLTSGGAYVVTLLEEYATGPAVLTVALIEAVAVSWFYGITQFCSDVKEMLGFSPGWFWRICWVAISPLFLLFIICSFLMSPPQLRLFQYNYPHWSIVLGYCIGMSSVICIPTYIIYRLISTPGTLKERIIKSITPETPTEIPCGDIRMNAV

[5] = biological target: Sodium-dependent dopamine transporter (Rattus norvegicus, UniProt P23977); experiment: Inhibition of dopamine uptake in rat synaptosomal fraction
Sequence of Sodium-dependent dopamine transporter (P23977 whole entry): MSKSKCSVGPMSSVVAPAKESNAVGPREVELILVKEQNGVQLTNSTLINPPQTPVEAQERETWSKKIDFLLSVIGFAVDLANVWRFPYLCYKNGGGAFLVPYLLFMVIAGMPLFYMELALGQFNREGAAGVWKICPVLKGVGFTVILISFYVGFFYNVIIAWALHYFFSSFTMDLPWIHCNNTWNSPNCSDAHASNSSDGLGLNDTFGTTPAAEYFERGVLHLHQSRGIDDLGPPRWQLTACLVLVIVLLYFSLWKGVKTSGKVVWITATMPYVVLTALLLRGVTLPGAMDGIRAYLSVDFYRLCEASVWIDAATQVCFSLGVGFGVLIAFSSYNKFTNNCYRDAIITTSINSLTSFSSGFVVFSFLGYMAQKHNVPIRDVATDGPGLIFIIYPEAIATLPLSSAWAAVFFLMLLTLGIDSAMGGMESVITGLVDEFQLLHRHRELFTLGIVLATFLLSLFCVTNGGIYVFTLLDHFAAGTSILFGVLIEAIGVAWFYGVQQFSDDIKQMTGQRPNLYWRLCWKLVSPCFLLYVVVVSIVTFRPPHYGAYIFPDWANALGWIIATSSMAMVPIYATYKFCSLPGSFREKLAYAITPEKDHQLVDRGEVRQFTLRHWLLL

[6] = species on record: Mus musculus; experiment: Antagonistic activity against 5-HTP induced potentiation in mice; summary of the method: as §1
[7] = species on record: Mus musculus; experiment: Antagonistic activity against tetrabenazine-induced ptosis in mice.; conditions: Mus musculus; read-out: ED50; summary of the method: as §1

Row | Compound | ED50 [1] [µM/kg] | ED50 [2] [µM/kg] | IC50 [3] [nM] | IC50 [4] [nM] | IC50 [5] [nM] | ED50 ([1]; Mus musculus, read-out: ED50) [µmol/kg] | ED50 ([2]; Mus musculus, read-out: ED50) [µmol/kg] | ED50 [6] [µmol/kg] | ED50 [7] [µmol/kg]
1 | CNC1CC(c2ccc(Cl)c(Cl)c2)c2ccc(OC)cc21 (configuration not stated) | 7 | 14 | 0.67 | 0.62 | 2.5 |  |  |  | 
2 | CNC1CC(c2ccc(Cl)c(Cl)c2)c2ccc(OC)cc21.Cl (configuration not stated) |  | 2.9 | 19 | 0.53 | 19 | 14 |  |  | 
3 | OCCNC1CC(c2ccc(Cl)c(Cl)c2)c2ccccc21 (configuration not stated) |  |  |  |  |  | 75 | 171 | > 111 | > 111
4 | COc1ccc2c(c1)C(N(C)C)CC2c1ccc(Cl)c(Cl)c1 (stereo in doubt; 53) | 33 | 14 | 16 | 1.6 | 10 |  |  |  | 
5 | COc1ccc2c(c1)C(N(C)C)CC2c1ccc(Cl)c(Cl)c1 (stereo in doubt; 79) |  |  | 3 | 2 | 15 | 34 | 7.4 |  | 
6 | CNC1CC(c2ccc(Cl)c(Cl)c2)c2ccc(O)cc21 (stereo in doubt; 80) |  |  | 6.3 | 0.11 | 4.1 | 15 | 59 |  | 
7 | CN1CCN(C2CC(c3ccc(Cl)c(Cl)c3)c3ccccc32)CC1 (stereo in doubt; 101) | 48 |  |  |  | 11 |  | 97 |  | 
8 | CNCCCC1(c2ccccc2)OC(C)(C)c2ccccc21 (configuration not stated) [TALOPRAM] |  |  | 2.9 | 1400 | 44000 | 1.2 | 44 |  | 
